Calls of active or inactive are those of the source. The rule behind the calls is not given here.
Tests used:
[1] = tested on: Human betaherpesvirus 5; assay: Antimicrobial activity against Human cytomegalovirus AD169 infected in 0.1 uM compound pretreated HELF assessed as inhibition of viral replication measured after 6 days post-infection; format: functional, organism-based
How it was run: (§1)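 HELF pretreated with ODN 1 h before infection with HCMV AD169 (MOI 1); ODN kept in medium after 2 h adsorption at 37°C. At 6 days p.i., cells plus supernatants sonicated and titrated by plaque assay on HELF; plaques counted microscopically, expressed as PFU/ml (log10) or % of control. IC50/IC90 by linear regression; duplicate wells, three independent experiments, means ± SD.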

[2] = tested on: Human betaherpesvirus 5; assay: Antimicrobial activity against Human cytomegalovirus AD169 infected in compound pretreated HELF assessed as expression of early protein by immunoblotting; format: functional, organism-based
How it was run: (§2)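 HELF pretreated with ODN (1 μM) 1 h before and during infection with HCMV AD169 (MOI 1). Whole-cell extracts taken at set times p.i., run on 8% SDS-PAGE (50 μg protein/lane), immunoblotted with MAbs to IE1/IE2, UL44 (early) or UL99 (late); actin as loading control.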

[3] = tested on: Human betaherpesvirus 5; assay: Antimicrobial activity against Human cytomegalovirus isolate AL1 infected in compound pretreated HELF assessed as inhibition of viral replication; format: functional, organism-based; details: Human betaherpesvirus 5, isolate AL1, HELF
How it was run: (§3)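 HELF pretreated 1 h with ODN, infected with clinical HCMV isolate (VR1814 or AL1, HUVEC-propagated) at MOI 1; ODN kept after 2 h adsorption. At 6 days p.i., yield titrated on HELF; IC50 from concentration–plaque reduction plot.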

[4] = tested on: Human betaherpesvirus 5; assay: Antimicrobial activity against Human cytomegalovirus AD169 infected in 1 uM compound pretreated HELF assessed as inhibition of viral replication measured after 6 days post-infection; format: functional, organism-based; how it was run: as §1
[5] = tested on: Human alphaherpesvirus 1; assay: Antimicrobial activity against Human herpesvirus 1 infected in compound pretreated HELF assessed as inhibition of viral replication at 1 uM; format: functional, organism-based
How it was run: (§4)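 HELF pretreated with ODN (0.1 or 1 μM) 1 h before infection with a clinical HSV-1 isolate at MOI 0.1; ODN kept in medium after 2 h adsorption. Harvest at 48 h p.i., sonication, plaque titration on Vero cells. Means ± SD of three independent experiments.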

[6] = tested on: Human betaherpesvirus 5; assay: Antimicrobial activity against Human cytomegalovirus AD169 infected in HELF assessed as inhibition of viral replication at 0.1 uM measured after 6 days post-infection; format: functional, organism-based
[7] = tested on: Human betaherpesvirus 5; assay: Antimicrobial activity against 0.1 uM compound pretreated Human cytomegalovirus AD169 infected in HELF assessed as reduction in viral titer 37 degC; format: functional, organism-based
How it was run: (§5)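 HCMV AD169 (10^4 PFU) incubated with ODN at 0.1 μM at 4 or 37°C for various times; samples then diluted to bring ODN below an antivirally active level; residual infectivity titrated by plaque assay on HELF. Means ± SD of three independent experiments.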

[8] = tested on: Human betaherpesvirus 5; assay: Antimicrobial activity against Human cytomegalovirus AD169 infected in compound pretreated HELF assessed as expression of immediate early 1 protein by immunoblotting; format: functional, organism-based; how it was run: as §2
[9] = tested on: Human betaherpesvirus 5; assay: Antimicrobial activity against Human cytomegalovirus AD169 infected in compound pretreated HELF measured as immediate early 2 mRNA level by RT-PCR; format: functional, organism-based
[10] = tested on: Human betaherpesvirus 5; assay: Antimicrobial activity against Human cytomegalovirus AD169 infected in 0.1 uM compound pretreated HELF assessed as viral DNA accumulation measured after 48 hrs post-infection by RT-PCR; format: functional, organism-based
How it was run: (§6)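 HELF treated with ODN (0.1 μM), then infected with HCMV AD169 (MOI 5). Total genomic DNA collected at 4 and 48 h p.i.; 15 ng analysed by TaqMan real-time PCR for IE1 (50 cycles, 95°C 15 s / 62°C 1 min). Copies normalized to 18S rRNA gene against plasmid standard curve. Means ± SD, three experiments.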

[11] = tested on: unidentified adenovirus; assay: Antimicrobial activity against unidentified adenovirus infected in compound pretreated HELF assessed as inhibition of viral replication; format: functional, organism-based
How it was run: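 HELF pretreated 1 h with ODN (0.1 or 1 μM), infected with an adenovirus clinical isolate (MOI 1); ODN kept after 2 h adsorption. Harvest at 4 days p.i., sonication, plaque titration on HELF. Means ± SD, three experiments.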

[12] = tested on: Human betaherpesvirus 5; assay: Antimicrobial activity against Human cytomegalovirus AD169 infected in compound pretreated HELF assessed as inhibition of viral replication measured after 6 days post-infection; format: functional, organism-based; details: Human betaherpesvirus 5, AD169, HELF; how it was run: as §1
[13] = tested on: Human betaherpesvirus 5; assay: Antimicrobial activity against 0.1 uM compound pretreated Human cytomegalovirus AD169 infected in HELF assessed as reduction in viral titer at 4 degC; format: functional, organism-based; how it was run: as §5
[14] = tested on: Human betaherpesvirus 5; assay: Antimicrobial activity against Human cytomegalovirus AD169 infected in 0.1 uM compound pretreated HELF assessed as viral DNA accumulation measured after 4 hrs post-infection by RT-PCR; format: functional, organism-based; how it was run: as §6
[15] = tested on: Human betaherpesvirus 5; assay: Antimicrobial activity against Human cytomegalovirus AD169 infected in compound pretreated HELF assessed as expression of late protein by immunoblotting; format: functional, organism-based; how it was run: as §2
[16] = tested on: Human betaherpesvirus 5; assay: Antimicrobial activity against Human herpesvirus 5 strain AD169 infected in HELF assessed as pp65 nuclear localization at 0.1 uM after 2 hrs […]; format: functional, organism-based
[17] = Antimicrobial activity against Murine cytomegalovirus (strain Smith) infected in compound pretreated mouse NIH 3T3 cells assessed as inhibition of viral replication; format: functional, cell-based; details: Murid betaherpesvirus 1, NIH3T3
How it was run: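 NIH 3T3 pretreated 1 h with ODN, infected with MCMV Smith (MOI 1); ODN kept after 2 h adsorption at 37°C. Harvest at 6 days p.i., sonication, plaque assay on NIH 3T3; IC50 from plaque reduction. Means ± SD, three experiments.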

[18] = tested on: Human betaherpesvirus 5; assay: Antimicrobial activity against Human cytomegalovirus AD169 infected in compound pretreated HELF measured as immediate early 1 mRNA level by RT-PCR; format: functional, organism-based
[19] = tested on: Human betaherpesvirus 5; assay: Antimicrobial activity against Human cytomegalovirus TB40 expressing EGPF tagged UL32 infected in HELF assessed as inhibition of inhibition of viral adsorption at 0.1 uM after 2 hrs by fluorescence microscopy; format: functional, organism-based
How it was run: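 Prechilled HELF on coverslips exposed to ODN (0.1 μM) or heparin (30 μg/ml) 1 h at 4°C, then infected with HCMV TB40 UL32-EGFP (MOI 20) 2 h at 4°C to permit attachment only. Washed in ice-cold PBS, fixed in 4% formaldehyde, propidium iodide counterstain; green virions imaged by confocal fluorescence microscopy. Done twice.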

[20] = tested on: Human betaherpesvirus 5; assay: Antimicrobial activity against Human cytomegalovirus isolate 1814 infected in compound pretreated HELF assessed as inhibition of viral replication; format: functional, organism-based; details: Human betaherpesvirus 5, isolate 1814, HELF; how it was run: as §3
[21] = Cytotoxicity against HELF assessed as cell viability by MTT assay after 6 days at <=10 uM; format: cell-based; details: human, 144 h
How it was run: (§7)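 HELF exposed to rising ODN concentrations (up to 10 μM) for 6 days; viable cells measured by MTT. CC50 taken as concentration that cuts viability to 50%.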

[22] = tested on: Human alphaherpesvirus 1; assay: Antimicrobial activity against Human herpesvirus 1 infected in compound pretreated HELF assessed as inhibition of viral replication at 0.1 uM; format: functional, organism-based; how it was run: as §4
[23] = tested on: Human betaherpesvirus 5; assay: Antimicrobial activity against Human cytomegalovirus isolate 1814 infected in compound pretreated HUVEC assessed as inhibition of viral replication; format: functional, organism-based; details: Human betaherpesvirus 5, isolate 1814, HUVEC
How it was run: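 HUVEC (passages 2–6, EGM-2 with 2% FBS) pretreated 1 h with ODN and infected with HCMV VR1814 at MOI 1; ODN maintained after 2 h adsorption. Yield at 6 days p.i. titrated on HELF; IC50 from concentration-dependent plaque reduction.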

[24] = tested on: Human betaherpesvirus 5; assay: Antimicrobial activity against Human cytomegalovirus AD169 infected in HELF assessed as inhibition of viral replication at 1 uM measured after 6 days post-infection; format: functional, organism-based
[25] = tested on: Human betaherpesvirus 5; assay: Antimicrobial activity against Human cytomegalovirus AD169 infected in compound pretreated HELF assessed as expression of immediate early 2 protein by immunoblotting; format: functional, organism-based; how it was run: as §2
[26] = Cytotoxicity against HELF assessed as cell viability after 6 days by MTT assay; format: cell-based; details: human, HELF cells; how it was run: as §7
[27] = tested on: Vesicular stomatitis Indiana virus; assay: Antimicrobial activity against Vesicular stomatitis Indiana virus infected in compound pretreated HELF assessed as inhibition of viral replication; format: functional, organism-based
How it was run: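 HELFs exposed to ODN (0.1 or 1 μM) for 1 h, then infected with VSV serotype Indiana at MOI 1 (2 h adsorption, 37°C). ODN kept in the medium until 48 h p.i. Cells and supernatants were pooled, sonicated and titrated by plaque assay on HELFs. Data are means ± standard deviations of three independent experiments, duplicate wells.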

Cc1cn([C@H]2C[C@H](OP(O)(O)=S)[C@@H](COP(O)(=S)O[C@H]3C[C@H](n4cc(C)c(=O)[nH]c4=O)O[C@@H]3COP(O)(=S)O[C@H]3[C@@H](O)[C@H](n4cnc5c(=O)[nH]c(N)nc54)O[C@@H]3COP(O)(=S)O[C@H]3[C@@H](O)[C@H](n4ccc(N)nc4=O)O[C@@H]3COP(O)(=S)O[C@H]3C[C@H](n4cc(C)c(=O)[nH]c4=O)O[C@@H]3COP(O)(=S)O[C@H]3[C@@H](O)[C@H](n4cnc5c(=O)[nH]c(N)nc54)O[C@@H]3COP(O)(=S)O[C@H]3C[C@H](n4cc(C)c(=O)[nH]c4=O)O[C@@H]3COP(O)(=S)O[C@H]3C[C@H](n4cc(C)c(=O)[nH]c4=O)O[C@@H]3COP(O)(=S)O[C@H]3C[C@H](n4cc(C)c(=O)[nH]c4=O)O[C@@H]3COP(O)(=S)O[C@H]3C[C@H](n4cc(C)c(=O)[nH]c4=O)O[C@@H]3COP(O)(=S)O[C@H]3[C@@H](O)[C@H](n4cnc5c(=O)[nH]c(N)nc54)O[C@@H]3COP(O)(=S)O[C@H]3[C@@H](O)[C@H](n4ccc(N)nc4=O)O[C@@H]3COP(O)(=S)O[C@H]3C[C@H](n4cc(C)c(=O)[nH]c4=O)O[C@@H]3COP(O)(=S)O[C@H]3[C@@H](O)[C@H](n4cnc5c(=O)[nH]c(N)nc54)O[C@@H]3COP(O)(=S)O[C@H]3C[C@H](n4cc(C)c(=O)[nH]c4=O)O[C@@H]3COP(O)(=S)O[C@H]3C[C@H](n4cc(C)c(=O)[nH]c4=O)O[C@@H]3COP(O)(=S)O[C@H]3C[C@H](n4cc(C)c(=O)[nH]c4=O)O[C@@H]3COP(O)(=S)O[C@H]3C[C@H](n4cc(C)c(=O)[nH]c4=O)O[C@@H]3COP(O)(=S)O[C@H]3[C@@H](O)[C@H](n4cnc5c(=O)[nH]c(N)nc54)O[C@@H]3COP(O)(=S)O[C@H]3[C@@H](O)[C@H](n4ccc(N)nc4=O)O[C@@H]3COP(O)(=S)O[C@H]3C[C@H](n4cc(C)c(=O)[nH]c4=O)O[C@@H]3COP(O)(=S)O[C@H]3[C@@H](O)[C@H](n4cnc5c(=O)[nH]c(N)nc54)O[C@@H]3COP(O)(=S)O[C@H]3[C@@H](O)[C@H](n4ccc(N)nc4=O)O[C@@H]3COP(O)(=S)O[C@H]3C[C@H](n4cc(C)c(=O)[nH]c4=O)O[C@@H]3CO)O2)c(=O)[nH]c1=O (stereo partly drawn)
inhibition [1]: Active
inhibition [2]: Active
IC50 [3]: 0.044 µM
inhibition [4]: Active
inhibition [5]: inactive
inhibition [6]: inactive
inhibition [7]: inactive
inhibition [8]: Active
inhibition [9]: Active
inhibition [10]: Active
inhibition [11]: inactive
IC50 [12]: 0.02 µM
IC90 [12]: 0.065 µM
inhibition [13]: inactive
inhibition [14]: Active
inhibition [15]: Active
inhibition [16]: Active
IC50 [17]: 0.05 µM
inhibition [18]: Active
inhibition [19]: inactive
IC50 [20]: 0.038 µM
Activity [21]: Non-toxic
inhibition [22]: inactive
IC50 [23]: 0.025 µM
inhibition [24]: inactive
inhibition [25]: Active
CC50 at 144 h [26]: > 10 µM
inhibition [27]: inactive
